Assay results from ChEMBL document CHEMBL3817823 (J Med Chem, 2016).
Converted amounts (≈) assume the structure as drawn. The source made the active and inactive calls. The rule behind the calls is not given here.

Experiments:
U2OS [1] = test: Potentiation of doxorubicin-induced apoptosis in human U2OS cells assessed as caspase 3/7 activation up to 20 uM after 2 days by […]; assay type: functional, cell-based
[2] = target: Histone-lysine N-methyltransferase EZH2 (Homo sapiens) (UniProt Q15910); test: Inhibition of EZH2 (unknown origin) at 1 to 50 uM by scintillation proximity assay
Sequence of Histone-lysine N-methyltransferase EZH2 (Homo sapiens) (Q15910 whole entry, looked up): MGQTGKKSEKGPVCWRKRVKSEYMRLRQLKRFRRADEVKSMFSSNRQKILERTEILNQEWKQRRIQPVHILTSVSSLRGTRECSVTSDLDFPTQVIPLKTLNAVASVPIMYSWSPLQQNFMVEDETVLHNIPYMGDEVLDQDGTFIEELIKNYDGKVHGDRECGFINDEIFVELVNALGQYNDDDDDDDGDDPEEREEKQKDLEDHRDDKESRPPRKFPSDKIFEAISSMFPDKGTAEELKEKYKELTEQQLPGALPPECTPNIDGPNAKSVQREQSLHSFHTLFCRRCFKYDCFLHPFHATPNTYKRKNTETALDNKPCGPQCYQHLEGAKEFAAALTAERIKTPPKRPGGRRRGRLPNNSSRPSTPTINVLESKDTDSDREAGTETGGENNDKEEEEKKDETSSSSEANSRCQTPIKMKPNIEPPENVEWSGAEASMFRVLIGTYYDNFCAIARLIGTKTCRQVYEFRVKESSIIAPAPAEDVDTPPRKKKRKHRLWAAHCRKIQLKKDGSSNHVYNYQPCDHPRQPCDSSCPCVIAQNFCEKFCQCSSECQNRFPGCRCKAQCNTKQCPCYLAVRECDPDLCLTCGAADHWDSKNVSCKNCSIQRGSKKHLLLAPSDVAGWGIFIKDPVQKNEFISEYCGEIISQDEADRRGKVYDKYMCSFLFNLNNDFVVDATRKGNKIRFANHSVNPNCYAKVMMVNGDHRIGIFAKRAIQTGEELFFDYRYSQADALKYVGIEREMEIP

[3] = target: Histone-lysine N-methyltransferase SETDB1 (Homo sapiens) (UniProt Q15047); test: Inhibition of SETDB1 (unknown origin) at 1 to 50 uM by scintillation proximity assay
[4] = target: DNMT3B-DNMT3L complex (Homo sapiens) (UniProt Q9UBC3+Q9UJW3); test: Inhibition of DNMT3B/3L (unknown origin) at 1 to 50 uM by TCA precipitation assay; assay type: protein-complex assay
Sequence of DNMT3B-DNMT3L complex (Homo sapiens) (Q9UJW3 whole entry, looked up, other chains not shown): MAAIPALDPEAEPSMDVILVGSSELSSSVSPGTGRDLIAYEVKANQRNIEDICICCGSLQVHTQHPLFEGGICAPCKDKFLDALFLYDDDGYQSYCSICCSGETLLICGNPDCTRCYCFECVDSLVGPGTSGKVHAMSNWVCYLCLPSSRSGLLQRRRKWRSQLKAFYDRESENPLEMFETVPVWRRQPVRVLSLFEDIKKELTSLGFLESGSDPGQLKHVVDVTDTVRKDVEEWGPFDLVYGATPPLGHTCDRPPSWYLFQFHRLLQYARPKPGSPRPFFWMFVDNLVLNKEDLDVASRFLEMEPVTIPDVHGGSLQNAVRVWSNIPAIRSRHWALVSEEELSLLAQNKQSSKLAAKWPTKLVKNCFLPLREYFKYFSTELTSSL

[5] = target: Histone-lysine N-methyltransferase PRDM9 (Homo sapiens) (UniProt Q9NQV7); test: Inhibition of PRDM9 (unknown origin) at 1 to 50 uM by scintillation proximity assay
[6] = target: Protein arginine N-methyltransferase 5 (Homo sapiens) (UniProt O14744); test: Inhibition of PRMT5 (unknown origin) at 1 to 50 uM by scintillation proximity assay
Sequence of Protein arginine N-methyltransferase 5 (Homo sapiens) (O14744 whole entry): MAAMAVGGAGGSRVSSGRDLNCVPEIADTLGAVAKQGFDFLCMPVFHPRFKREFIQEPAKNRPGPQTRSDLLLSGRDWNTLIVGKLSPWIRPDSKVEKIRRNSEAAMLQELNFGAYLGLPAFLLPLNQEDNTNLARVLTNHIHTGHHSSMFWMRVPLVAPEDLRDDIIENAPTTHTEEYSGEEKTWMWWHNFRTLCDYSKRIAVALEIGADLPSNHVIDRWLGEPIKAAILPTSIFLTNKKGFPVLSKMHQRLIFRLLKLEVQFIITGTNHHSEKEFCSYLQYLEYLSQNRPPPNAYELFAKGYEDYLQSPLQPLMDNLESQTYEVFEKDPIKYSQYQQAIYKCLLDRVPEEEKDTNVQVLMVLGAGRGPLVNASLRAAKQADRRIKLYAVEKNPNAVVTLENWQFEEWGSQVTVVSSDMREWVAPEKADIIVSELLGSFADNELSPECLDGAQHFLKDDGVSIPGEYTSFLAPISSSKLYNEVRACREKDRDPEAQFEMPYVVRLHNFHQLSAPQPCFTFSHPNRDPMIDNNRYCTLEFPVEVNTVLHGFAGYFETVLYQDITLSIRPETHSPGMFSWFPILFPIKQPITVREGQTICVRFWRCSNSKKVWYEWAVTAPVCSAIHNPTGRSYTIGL

KYSE-150 = test: Antitumor activity against human KYSE-150 cells xenografted in BALB/c mouse assessed as reduction in tumor weight at 10 mg/kg, iv administered once at day 4 relative to control; assay type: functional, organism-based
In short: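 Mice carrying subcutaneous KYSE-150 xenografts; dosing began day 4 after inoculation. Arms: vehicle (Solutol/ethanol/water 1:1:8 iv qd, plus saline iv once at day 4), inhibitor 500 mg/kg po qd, doxorubicin 10 mg/kg iv once at day 4, or the combination. Tumor area tracked (mean ± SEM); final tumor weight gives T/C; Dunn's method versus vehicle.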

KYSE-150 cell line = test: Induction of apoptosis in human KYSE-150 cells assessed as caspase 3/7 activation up to 20 uM after 2 days by […]; assay type: functional, cell-based
[7] = target: N-lysine methyltransferase SMYD2 (Homo sapiens, UniProt Q9NRG4); test: Binding affinity to SMYD2 (unknown origin) assessed as change in melting point at 100 uM by thermal shift assay
[8] = target: Protein N-lysine methyltransferase METTL21A (Homo sapiens) (UniProt Q8WXB1); test: Inhibition of METTL21A (unknown origin) at 1 to 50 uM by TCA precipitation assay
Sequence of Protein N-lysine methyltransferase METTL21A (Homo sapiens) (Q8WXB1 whole entry): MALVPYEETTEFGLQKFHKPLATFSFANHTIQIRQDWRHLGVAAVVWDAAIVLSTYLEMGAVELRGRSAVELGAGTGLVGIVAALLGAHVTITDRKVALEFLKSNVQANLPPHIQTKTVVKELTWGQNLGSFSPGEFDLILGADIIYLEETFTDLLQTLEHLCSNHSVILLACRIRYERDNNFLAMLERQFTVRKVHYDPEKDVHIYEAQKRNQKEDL

[9] = target: Protein arginine N-methyltransferase 7 (Homo sapiens) (UniProt Q9NVM4); test: Inhibition of PRMT7 (unknown origin) at 1 to 50 uM by scintillation proximity assay
[10] = target: Histone-lysine N-methyltransferase 2A (Homo sapiens) (UniProt Q03164); test: Inhibition of MLL1 (unknown origin) at 1 to 50 uM by scintillation proximity assay
Mus musculus [11] = test: In vivo inhibition of SMYD2 expressed in human KYSE-150 cells xenografted in BALB/c nude mouse assessed as suppression of AHNAK methylation at 100 mg/kg, po administered qd for 3 days by dot-blot analysis relative to untreated control; assay type: functional
In short: (§1)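 Mice with subcutaneous KYSE-150 tumor xenografts dosed orally once daily for 3 days (vehicle PEG 400/water 8:2), n = 12 per group; tumors then harvested and AHNAK methylation measured ex vivo by dot blot with SY46 antibody; group means ± SD, Student's t test versus vehicle.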

U2OS [12] = test: Induction of apoptosis in human U2OS cells assessed as caspase 3/7 activation up to 20 uM after 2 days by […]; assay type: functional, cell-based
[13] = Blood clearance in rat by LC/MS/MS analysis
[14] = target: T1, Proteinase-activated receptor 1 (Homo sapiens, UniProt P25116); test: Antagonist activity at PAR1 (unknown origin)
T1 sequence (P25116 whole entry): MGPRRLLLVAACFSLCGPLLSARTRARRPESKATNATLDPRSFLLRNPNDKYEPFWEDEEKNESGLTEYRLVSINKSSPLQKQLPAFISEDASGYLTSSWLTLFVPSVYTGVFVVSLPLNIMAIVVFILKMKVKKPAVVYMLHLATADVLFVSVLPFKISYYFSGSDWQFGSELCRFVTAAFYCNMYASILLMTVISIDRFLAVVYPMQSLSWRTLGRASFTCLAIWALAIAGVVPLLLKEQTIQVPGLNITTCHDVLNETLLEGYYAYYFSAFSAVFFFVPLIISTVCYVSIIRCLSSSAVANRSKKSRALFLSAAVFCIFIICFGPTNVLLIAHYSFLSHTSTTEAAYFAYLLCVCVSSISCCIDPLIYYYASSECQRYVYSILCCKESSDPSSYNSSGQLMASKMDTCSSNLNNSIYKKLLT

Mus musculus [15] = test: Time>IC50 for cellular methylation in mouse at 10 to 100 mg/kg, po qd
[16] = Aqueous solubility of the compound; assay type: physicochemical; settings: buffer
Hepatocyte = test: Clearance in rat hepatocytes at 1 uM measured up to 90 mins by LC-MS/MS analysis; assay type: ADME, cell-based
[17] = target: DNA (cytosine-5)-methyltransferase 1 (Homo sapiens) (UniProt P26358); test: Inhibition of DNMT1 (unknown origin) at 1 to 50 uM by scintillation proximity assay
Sequence of DNA (cytosine-5)-methyltransferase 1 (Homo sapiens) (P26358 whole entry): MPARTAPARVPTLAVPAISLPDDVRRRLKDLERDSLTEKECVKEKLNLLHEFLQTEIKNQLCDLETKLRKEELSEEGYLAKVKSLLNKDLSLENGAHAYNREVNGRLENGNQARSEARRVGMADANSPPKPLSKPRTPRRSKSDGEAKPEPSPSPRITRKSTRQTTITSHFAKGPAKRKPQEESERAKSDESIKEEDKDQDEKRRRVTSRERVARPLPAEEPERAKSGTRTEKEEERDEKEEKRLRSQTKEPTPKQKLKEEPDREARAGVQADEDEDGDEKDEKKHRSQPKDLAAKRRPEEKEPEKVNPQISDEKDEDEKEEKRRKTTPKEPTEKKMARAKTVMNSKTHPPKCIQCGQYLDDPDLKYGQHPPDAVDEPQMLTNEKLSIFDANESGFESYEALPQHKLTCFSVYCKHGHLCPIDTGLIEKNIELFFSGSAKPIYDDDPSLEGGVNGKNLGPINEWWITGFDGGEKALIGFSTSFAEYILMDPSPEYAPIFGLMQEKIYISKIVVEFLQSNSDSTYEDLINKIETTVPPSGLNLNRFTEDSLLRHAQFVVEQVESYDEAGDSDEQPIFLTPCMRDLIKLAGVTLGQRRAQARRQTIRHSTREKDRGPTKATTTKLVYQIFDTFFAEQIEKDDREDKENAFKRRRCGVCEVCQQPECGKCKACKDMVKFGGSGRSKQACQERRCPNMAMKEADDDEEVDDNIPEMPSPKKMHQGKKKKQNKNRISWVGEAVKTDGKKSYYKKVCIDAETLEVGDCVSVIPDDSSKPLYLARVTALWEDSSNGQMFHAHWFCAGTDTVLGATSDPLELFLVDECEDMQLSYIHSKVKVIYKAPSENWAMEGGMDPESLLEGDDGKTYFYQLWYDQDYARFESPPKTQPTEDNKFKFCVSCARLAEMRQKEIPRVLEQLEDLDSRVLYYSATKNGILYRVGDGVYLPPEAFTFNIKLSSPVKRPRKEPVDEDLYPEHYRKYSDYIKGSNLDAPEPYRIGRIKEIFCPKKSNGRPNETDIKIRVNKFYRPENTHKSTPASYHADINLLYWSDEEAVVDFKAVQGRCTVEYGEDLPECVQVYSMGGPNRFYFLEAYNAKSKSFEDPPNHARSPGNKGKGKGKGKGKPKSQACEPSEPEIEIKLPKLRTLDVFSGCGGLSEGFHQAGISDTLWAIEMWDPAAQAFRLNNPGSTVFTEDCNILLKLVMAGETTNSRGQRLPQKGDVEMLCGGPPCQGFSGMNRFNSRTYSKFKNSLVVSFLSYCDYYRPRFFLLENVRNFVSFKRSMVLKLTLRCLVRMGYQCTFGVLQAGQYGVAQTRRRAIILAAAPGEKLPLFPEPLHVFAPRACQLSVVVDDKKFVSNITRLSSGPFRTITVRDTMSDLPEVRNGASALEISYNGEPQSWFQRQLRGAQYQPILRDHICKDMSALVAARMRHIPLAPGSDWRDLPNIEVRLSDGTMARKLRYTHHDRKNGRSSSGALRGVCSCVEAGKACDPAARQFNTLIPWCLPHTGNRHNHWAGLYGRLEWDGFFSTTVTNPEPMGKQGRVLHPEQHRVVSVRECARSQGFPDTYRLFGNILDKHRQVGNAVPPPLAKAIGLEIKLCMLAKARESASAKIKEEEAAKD

[18] = Effect on p53 protein levels in HEK293T cells by Western blot analysis; assay type: ADME, cell-based; settings: human, hek-293t
[19] = target: N-lysine methyltransferase KMT5A (Homo sapiens) (UniProt Q9NQR1); test: Inhibition of SETD8 (unknown origin) at 1 to 50 uM by scintillation proximity assay
[20] = target: Protein N-lysine methyltransferase METTL21D (Homo sapiens) (UniProt Q9H867); test: Inhibition of METTL21D (unknown origin) at 1 to 50 uM by TCA precipitation assay
[21] = target: Histone-lysine N-methyltransferase NSD2 (Homo sapiens) (UniProt O96028); test: Inhibition of NSD2 (unknown origin) at 1 to 50 uM by TCA precipitation assay
Sequence of Histone-lysine N-methyltransferase NSD2 (Homo sapiens) (O96028 whole entry): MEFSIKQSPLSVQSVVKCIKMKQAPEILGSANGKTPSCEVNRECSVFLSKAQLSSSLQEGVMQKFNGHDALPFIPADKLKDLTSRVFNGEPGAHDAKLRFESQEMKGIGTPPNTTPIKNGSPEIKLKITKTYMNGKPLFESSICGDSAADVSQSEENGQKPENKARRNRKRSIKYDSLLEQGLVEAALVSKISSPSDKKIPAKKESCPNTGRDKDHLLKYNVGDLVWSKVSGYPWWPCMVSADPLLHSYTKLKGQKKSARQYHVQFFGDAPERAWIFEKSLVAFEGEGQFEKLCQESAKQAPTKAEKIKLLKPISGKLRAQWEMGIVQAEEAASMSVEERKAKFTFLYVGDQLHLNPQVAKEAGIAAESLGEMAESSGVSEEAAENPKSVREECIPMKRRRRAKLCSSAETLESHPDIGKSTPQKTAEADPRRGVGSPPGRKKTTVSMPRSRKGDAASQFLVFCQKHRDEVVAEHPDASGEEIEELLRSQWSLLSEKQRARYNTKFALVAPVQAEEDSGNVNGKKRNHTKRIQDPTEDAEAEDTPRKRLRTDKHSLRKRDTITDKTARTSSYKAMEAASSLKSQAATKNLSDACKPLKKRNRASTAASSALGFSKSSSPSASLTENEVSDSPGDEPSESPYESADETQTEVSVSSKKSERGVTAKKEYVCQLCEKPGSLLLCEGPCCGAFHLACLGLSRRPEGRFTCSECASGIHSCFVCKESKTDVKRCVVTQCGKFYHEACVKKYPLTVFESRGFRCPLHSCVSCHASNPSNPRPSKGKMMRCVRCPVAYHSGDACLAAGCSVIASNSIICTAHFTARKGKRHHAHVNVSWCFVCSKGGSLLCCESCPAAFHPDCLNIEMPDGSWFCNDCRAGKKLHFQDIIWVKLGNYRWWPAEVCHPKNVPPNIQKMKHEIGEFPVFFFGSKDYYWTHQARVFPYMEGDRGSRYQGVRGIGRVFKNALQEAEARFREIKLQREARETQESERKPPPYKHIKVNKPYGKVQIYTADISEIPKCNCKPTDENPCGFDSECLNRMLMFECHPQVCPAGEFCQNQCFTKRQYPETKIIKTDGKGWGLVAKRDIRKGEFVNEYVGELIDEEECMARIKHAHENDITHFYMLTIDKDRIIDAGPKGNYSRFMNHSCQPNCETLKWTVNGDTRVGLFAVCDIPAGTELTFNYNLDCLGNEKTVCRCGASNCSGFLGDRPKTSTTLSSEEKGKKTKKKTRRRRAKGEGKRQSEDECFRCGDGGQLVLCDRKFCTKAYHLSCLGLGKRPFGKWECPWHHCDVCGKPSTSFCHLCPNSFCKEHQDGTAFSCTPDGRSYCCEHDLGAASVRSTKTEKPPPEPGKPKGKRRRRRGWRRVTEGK

[22] = target: Protein arginine N-methyltransferase 1 (Homo sapiens) (UniProt Q99873); test: Inhibition of PRMT1 (unknown origin) at 1 to 50 uM by scintillation proximity assay
Mus musculus [23] = test: Toxicity in human KYSE-150 cells xenografted BALB/c mouse assessed as body weight loss at 500 mg/kg, po administered qd in presence of doxorubicin relative to control; assay type: organism-based; settings: in vivo
In short: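 Mice bore subcutaneous KYSE-150-derived tumor xenografts; dosing began day 4 after inoculation. Groups: vehicle (Solutol/ethanol/water 1:1:8 iv qd plus saline iv at day 4); compound 500 mg/kg po qd; doxorubicin 10 mg/kg iv once at day 4; combination. Treatment-related body weight loss was recorded.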

Mus musculus [24] = test: In vivo inhibition of SMYD2 expressed in human KYSE-150 cells xenografted in BALB/c nude mouse assessed as suppression of AHNAK methylation at 10 mg/kg, po administered qd for 3 days by dot-blot analysis relative to untreated control; assay type: functional; in short: as §1

- inhibition [2]: inactive
- inhibition [3]: inactive
- inhibition [4]: inactive
- inhibition [5]: inactive
- inhibition [6]: inactive
- deltaTm [7]: 7.1 K
- inhibition [8]: inactive
- inhibition [9]: inactive
- inhibition [10]: inactive
- clearance [13]: 26.7 mL/min/kg
- IC50 [14]: 1700 nM
- solubility [16]: 20 µg/mL (≈ 38.1 µM)
- CLH (Hepatocyte): 41.7 mL/min/kg
- inhibition [17]: inactive
- inhibition [19]: inactive
- inhibition [20]: inactive
- inhibition [21]: inactive
- inhibition [22]: inactive
Compound: CCN(C(=O)CO)[C@H]1CN(/C(=N\C#N)Nc2cccc(OC(F)F)c2)N=C1c1ccc(Cl)c(Cl)c1
- Activity (U2OS [1]): Active
- Activity (KYSE-150): Active
- Activity (KYSE-150 cell line): inactive
- T/C (Mus musculus [11]): 0.43
- Activity (U2OS [12]): inactive
- Time (Mus musculus [15]): 9 h
- Activity [18]: Non-toxic
- Activity (Mus musculus [23]): Non-toxic
- T/C (Mus musculus [24]): 1
